Tests used:
[1] = test system: DNA; assay: Binding affinity to calf thymus DNA assessed as helix melting temperature at 20 uM after 18 hrs by thermal denaturation assay; assay type: nucleic-acid assay; conditions: Bos taurus
Summary of the method: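 Calf thymus duplex DNA (100 µM in phosphate) with ligand at 20 µM (1:5 ligand/DNA molar ratio), added from concentrated DMSO stock into 10 mM sodium phosphate, 1 mM EDTA, pH 7.00. Incubated at 37 °C before melting. Absorbance followed at 260 nm while heating 1 °C/min over 40–95 °C. Tm taken from maxima of d(A260)/dT derivative plots; ΔTm relative to DNA alone.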

[2] = test system: A2780; assay: Cytotoxicity against human A2780 cells by SRB assay; assay type: functional, cell-based
Summary of the method: (§1)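 Human tumour lines given dose–response treatment, with growth or viability estimated by sulforhodamine B protein staining. IC50 is the dose giving 50% growth inhibition versus untreated controls, read from IC50 graphs. Triplicate wells; each experiment repeated three times.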

[3] = test system: SiHa; assay: Cytotoxicity against human SiHa cells by SRB assay; assay type: functional, cell-based; summary of the method: as §1
[4] = test system: COLO 205; assay: Cytotoxicity against human Colo205 cells by SRB assay; assay type: functional, cell-based; summary of the method: as §1
[5] = test system: ZR-75-1; assay: Cytotoxicity against human ZR751 cells by SRB assay; assay type: functional, cell-based; summary of the method: as §1
[6] = test system: MCF7; assay: Cytotoxicity against human MCF7 cells by SRB assay; assay type: functional, cell-based; summary of the method: as §1
[7] = test system: PC-3; assay: Cytotoxicity against human PC3 cells by SRB assay; assay type: functional, cell-based; summary of the method: as §1
[8] = test system: HOP-62; assay: Cytotoxicity against human Hop62 cells by SRB assay; assay type: functional, cell-based; summary of the method: as §1

In the case of `COc1cc2c(cc1OCCCN1CCN(CCCN3C(=O)c4cccc5cccc(c45)C3=O)CC1)N=C[C@@H]1CCCN1C2=O`, the ΔTm [1] is reported as 12.9 °C.
Compound `COc1cc2c(cc1OCCCN1CCN(CCN3C(=O)c4cccc5cccc(c45)C3=O)CC1)N=C[C@@H]1CCCN1C2=O` has an IC50 [2] of 500 nM, an IC50 [3] of 700 nM and an IC50 [4] of 500 nM. For the same compound, the IC50 [5] was < 1000 nM, the ΔTm [1] was 26.5 °C and the IC50 [6] was 500 nM. For the same compound, the IC50 [7] was 500 nM and the IC50 [8] was < 1000 nM.
In the case of `COc1cc2c(cc1O)N=C[C@@H]1CCCN1C2=O`, the ΔTm [1] is reported as 0.7 °C.
With `COc1cccc2c1C(=O)c1c(O)c3c(c(O)c1C2=O)C[C@@](O)(C(=O)CO)C[C@@H]3O[C@H]1C[C@H](N)[C@H](O)[C@H](C)O1` [DOXORUBICIN] the IC50 [6] was 500 nM.
With `COc1cc2c(cc1OCCCCN1CCN(CCCCN3C(=O)c4cccc5cccc(c45)C3=O)CC1)N=C[C@@H]1CCCN1C2=O` the ΔTm [1] was 20.8 °C.
`COc1cc2c(cc1OCCCOc1cc3c(cc1OC)C(=O)N1CCC[C@H]1C=N3)N=C[C@@H]1CCCN1C2=O` was tested, and the ΔTm [1] was 15.1 °C.
For `COc1cc2c(cc1OCCN1CCN(CCN3C(=O)c4cccc5cccc(c45)C3=O)CC1)N=C[C@@H]1CCCN1C2=O`, the IC50 [2] was 500 nM, the IC50 [3] was 1000 nM and the IC50 [4] was 1600 nM. The IC50 [5] was < 1000 nM, the ΔTm [1] was 22.7 °C and the IC50 [6] was 1400 nM. For the same compound, the IC50 [7] was 800 nM and the IC50 [8] was 1200 nM.
`COc1cc2c(cc1OCCCCN1CCN(CCN3C(=O)c4cccc5cccc(c45)C3=O)CC1)N=C[C@@H]1CCCN1C2=O` showed an IC50 [2] of 600 nM, an IC50 [3] of 800 nM and an IC50 [4] of 500 nM. For the same compound, the IC50 [5] was < 1000 nM, the ΔTm [1] was 23.9 °C and the IC50 [6] was 500 nM. The IC50 [7] was 500 nM and the IC50 [8] was < 1000 nM.
